Measured values taken from ChEMBL document CHEMBL1156266, “Antisense oligonucleotides containing conformationally constrained 2',4'-(N-methoxy)aminomethylene and 2',4'-aminooxymethylene and 2'-O,4'-C-aminomethylene bridged nucleoside analogues show improved potency in animal models” (J Med Chem, 2010).
Active and inactive are the calls of the source. The rule behind the calls is not given here.

Assays:
Mus musculus [1] = test: Toxicity in BALB/c mouse assessed as effect on body weight at 0.5 to 14.8 mg/kg, ip administered twice a week for 3 weeks measured after 72 hrs of last dose; format: organism-based; set-up: dose 0.5-14.8 mg/kg, route intraperitoneal; conditions: in vivo
Method in brief: (§1)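 Male Balb/c mice, ip ASO in PBS twice weekly for 3 weeks at four dose levels. Body weight recorded before each dose. Killed 3 days after last dose. Organ weights normalized to body weight, expressed relative to the saline-treated group.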

Mus musculus [2] = test: Toxicity in BALB/c mouse assessed as increase in spleen weight at 0.5 to 14.8 mg/kg, ip administered twice a week for 3 weeks measured after 72 hrs of last dose; format: organism-based; set-up: dose 0.5-14.8 mg/kg, route intraperitoneal; conditions: in vivo; method in brief: as §1
Nucleic Acid = test: Binding affinity to mouse PTEN mRNA assessed as melting temperature at 4 uM by thermal denaturation assay; format: nucleic-acid assay
Method in brief: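 Duplex with complementary length-matched RNA; UV absorbance versus temperature curves in 100 mM Na+, 10 mM phosphate, 0.1 mM EDTA, 4 μM each strand. Tm is the average of two experiments.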

[3] = Reduction in PTEN mRNA expression in mouse bEND.3 cells after 24 hrs by qRT-PCR analysis; format: functional, cell-based; conditions: for IC50: BEND3, 24 h
Method in brief: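 bEnd.3 cells in DMEM/10% FBS, seeded at 1 × 10^4 cells/well the day before. Transfected 4 h at 37 °C with Lipofectin 3 μg/mL in OptiMEM, eight 1:2 dilutions (40 nM to 312.5 pM), then refed with complete medium for 24 h. PTEN RNA by qRT-PCR, normalized to cyclophilin A, as % untreated control. Triplicate plates. IC50 from sigmoidal fit, top 100%, bottom 0%.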

Mus musculus [4] = test: Toxicity in BALB/c mouse assessed as effect on kidney weight at 0.5 to 14.8 mg/kg, ip administered twice a week for 3 weeks measured after 72 hrs of last dose; format: organism-based; set-up: dose 0.5-14.8 mg/kg, route intraperitoneal; conditions: in vivo; method in brief: as §1
Mus musculus [5] = test: Toxicity in BALB/c mouse assessed as effect on liver weight at 0.5 to 14.8 mg/kg, ip administered twice a week for 3 weeks measured after 72 hrs of last dose; format: organism-based; set-up: dose 0.5-14.8 mg/kg, route intraperitoneal; conditions: in vivo; method in brief: as §1
Mus musculus [6] = test: Hepatotoxicity in BALB/c mouse assessed as liver ALT level at 0.5 to 14.8 mg/kg, ip administered twice a week for 3 weeks measured after 72 hrs of last dose; format: toxicity, organism-based; set-up: dose 0.5-14.8 mg/kg, route intraperitoneal; conditions: in vivo
Method in brief: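 Male 6-week-old Balb/c mice dosed ip in PBS twice weekly for 3 weeks: 0.7–23 mg/kg (four levels) or 0.5–14.6/14.8 mg/kg. Killed 72 h after final dose. Plasma from cardiac-puncture blood, ALT on clinical bioanalyzer. Errors are SD.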

Mus musculus [7] = test: Reduction in PTEN mRNA expression in ip dosed BALB/c mouse liver administered twice a week for 3 weeks measured after 72 hrs of last dose by RT-PCR analysis; format: functional
Method in brief: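 Male Balb/c mice, 6-week-old, ASO in PBS ip twice weekly for 3 weeks, four dose levels. Killed 72 h after last dose. Liver homogenized in guanidine isothiocyanate buffer, RNA column-purified. PTEN RNA by fluorescence qRT-PCR, normalized to cyclophilin A. Errors are SD.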

Mus musculus [8] = test: Reduction in PTEN mRNA expression in BALB/c mouse liver at 37 mg/kg, ip administered once a week for 3 weeks measured after 72 hrs of last dose by RT-PCR analysis; format: functional, organism-based; set-up: dose 37 mg/kg

SMILES | Activity (Mus musculus [1]) | Activity (Mus musculus [2]) | Tm (Nucleic Acid) [°C] | Activity [3] | IC50 [3] [nM] | Activity (Mus musculus [4]) | Activity (Mus musculus [5]) | Activity (Mus musculus [6]) | Activity (Mus musculus [7]) | ED50 (Mus musculus [7]) [mg/kg] | Activity (Mus musculus [8])
CON1C[C@@]2(COP(O)(=S)O[C@H]3[C@H]4ON(OC)C[C@@]3(COP(O)(=S)O[C@H]3[C@@H](O)[C@H](n5ccc(N)nc5=O)O[C@@H]3COP(O)(=S)O[C@H]3[C@@H](O)[C@H](n5cnc6c(=O)[nH]c(N)nc65)O[C@@H]3COP(O)(=S)O[C@H]3[C@@H](O)[C@H](n5cnc6c(=O)[nH]c(N)nc65)O[C@@H]3COP(O)(=S)O[C@H]3C[C@H](n5cc(C)c(=O)[nH]c5=O)O[C@@H]3COP(O)(=S)O[C@H]3[C@@H](O)[C@H](n5ccc(N)nc5=O)O[C@@H]3COP(O)(=S)O[C@H]3[C@@H](O)[C@H](n5cnc6c(N)ncnc65)O[C@@H]3COP(O)(=S)O[C@H]3[C@@H](O)[C@H](n5ccc(N)nc5=O)O[C@@H]3COP(O)(=S)O[C@H]3[C@@H](O)[C@H](n5cnc6c(=O)[nH]c(N)nc65)O[C@@H]3COP(O)(=S)O[C@H]3[C@@H](O)[C@H](n5cnc6c(N)ncnc65)O[C@@H]3COP(O)(=S)O[C@H]3C[C@H](n5cc(C)c(=O)[nH]c5=O)O[C@@H]3COP(O)(=S)O[C@H]3[C@H]5ON(OC)C[C@@]3(COP(O)(=S)O[C@H]3[C@H]6ON(OC)C[C@@]3(CO)O[C@H]6n3cc(C)c(N)nc3=O)O[C@H]5n3cc(C)c(=O)[nH]c3=O)O[C@H]4n3cc(C)c(N)nc3=O)O[C@@H](n3cc(C)c(=O)[nH]c3=O)[C@H](O1)[C@@H]2O (stereo not given in full) | Non-toxic | Toxic | 57.7 | Dose-dependent effect | 3.1 | Non-toxic | Non-toxic | Non-toxic | Dose-dependent effect | 8 | –
Cc1cn([C@@H]2O[C@]3(CO)CON(C)[C@@H]2[C@@H]3OP(O)(=S)OC[C@]23CON(C)[C@@H]([C@H](n4cc(C)c(=O)[nH]c4=O)O2)[C@@H]3OP(O)(=S)OC[C@H]2O[C@@H](n3cc(C)c(=O)[nH]c3=O)C[C@@H]2OP(O)(=S)OC[C@H]2O[C@@H](n3cnc4c(N)ncnc43)[C@H](O)[C@@H]2OP(O)(=S)OC[C@H]2O[C@@H](n3cnc4c(=O)[nH]c(N)nc43)[C@H](O)[C@@H]2OP(O)(=S)OC[C@H]2O[C@@H](n3ccc(N)nc3=O)[C@H](O)[C@@H]2OP(O)(=S)OC[C@H]2O[C@@H](n3cnc4c(N)ncnc43)[C@H](O)[C@@H]2OP(O)(=S)OC[C@H]2O[C@@H](n3ccc(N)nc3=O)[C@H](O)[C@@H]2OP(O)(=S)OC[C@H]2O[C@@H](n3cc(C)c(=O)[nH]c3=O)C[C@@H]2OP(O)(=S)OC[C@H]2O[C@@H](n3cnc4c(=O)[nH]c(N)nc43)[C@H](O)[C@@H]2OP(O)(=S)OC[C@H]2O[C@@H](n3cnc4c(=O)[nH]c(N)nc43)[C@H](O)[C@@H]2OP(O)(=S)OC[C@H]2O[C@@H](n3ccc(N)nc3=O)[C@H](O)[C@@H]2OP(O)(=S)OC[C@]23CON(C)[C@@H]([C@H](n4cc(C)c(N)nc4=O)O2)[C@@H]3OP(O)(=S)OC[C@]23CON(C)[C@@H]([C@H](n4cc(C)c(=O)[nH]c4=O)O2)[C@@H]3O)c(=O)nc1N (stereo not given in full) | Non-toxic | – | 55.4 | Dose-dependent effect | 3.4 | Non-toxic | Non-toxic | Non-toxic | Dose-dependent effect | 11 | –
Cc1cn([C@H]2C[C@H](OP(O)(=S)OC[C@H]3O[C@@H](n4cnc5c(=O)[nH]c(N)nc54)[C@H](O)[C@@H]3OP(O)(=S)OC[C@H]3O[C@@H](n4cnc5c(=O)[nH]c(N)nc54)[C@H](O)[C@@H]3OP(O)(=S)OC[C@H]3O[C@@H](n4ccc(N)nc4=O)[C@H](O)[C@@H]3OP(O)(=S)OC[C@H]3O[C@@H](n4ccc(N)nc4=O)[C@H](O)[C@@H]3OP(O)(=S)OC[C@H]3O[C@@H](n4cc(C)c(=O)[nH]c4=O)C[C@@H]3O)[C@@H](COP(O)(=S)O[C@H]3[C@@H](O)[C@H](n4ccc(N)nc4=O)O[C@@H]3COP(O)(=S)O[C@H]3[C@@H](O)[C@H](n4cnc5c(N)ncnc54)O[C@@H]3COP(O)(=S)O[C@H]3[C@@H](O)[C@H](n4ccc(N)nc4=O)O[C@@H]3COP(O)(=S)O[C@H]3[C@@H](O)[C@H](n4cnc5c(=O)[nH]c(N)nc54)O[C@@H]3COP(O)(=S)O[C@H]3[C@@H](O)[C@H](n4cnc5c(N)ncnc54)O[C@@H]3COP(O)(=S)O[C@H]3C[C@H](n4cc(C)c(=O)[nH]c4=O)O[C@@H]3COP(O)(=S)O[C@H]3C[C@H](n4cc(C)c(=O)[nH]c4=O)O[C@@H]3COP(O)(=S)O[C@H]3[C@@H](O)[C@H](n4ccc(N)nc4=O)O[C@@H]3CO)O2)c(=O)[nH]c1=O (stereo not given in full) | – | – | 48.5 | – | – | – | – | – | – | – | –
COCCO[C@@H]1[C@H](O)[C@@H](COP(O)(=S)O[C@H]2[C@@H](OCCOC)[C@H](n3ccc(N)nc3=O)O[C@@H]2COP(O)(=S)O[C@H]2[C@@H](O)[C@H](n3ccc(N)nc3=O)O[C@@H]2COP(O)(=S)O[C@H]2[C@@H](O)[C@H](n3cnc4c(=O)[nH]c(N)nc43)O[C@@H]2COP(O)(=S)O[C@H]2[C@@H](O)[C@H](n3cnc4c(=O)[nH]c(N)nc43)O[C@@H]2COP(O)(=S)O[C@H]2C[C@H](n3cc(C)c(=O)[nH]c3=O)O[C@@H]2COP(O)(=S)O[C@H]2[C@@H](O)[C@H](n3ccc(N)nc3=O)O[C@@H]2COP(O)(=S)O[C@H]2[C@@H](O)[C@H](n3cnc4c(N)ncnc43)O[C@@H]2COP(O)(=S)O[C@H]2[C@@H](O)[C@H](n3ccc(N)nc3=O)O[C@@H]2COP(O)(=S)O[C@H]2[C@@H](O)[C@H](n3cnc4c(=O)[nH]c(N)nc43)O[C@@H]2COP(O)(=S)O[C@H]2[C@@H](O)[C@H](n3cnc4c(N)ncnc43)O[C@@H]2COP(O)(=S)O[C@H]2C[C@H](n3cc(C)c(=O)[nH]c3=O)O[C@@H]2COP(O)(=S)O[C@H]2[C@@H](OCCOC)[C@H](n3ccc(=O)[nH]c3=O)O[C@@H]2COP(O)(=S)O[C@H]2[C@@H](OCCOC)[C@H](n3ccc(N)nc3=O)O[C@@H]2CO)O[C@H]1n1ccc(=O)[nH]c1=O (stereo not given in full) | – | – | 51.3 | Dose-dependent effect | 34.7 | – | – | – | – | > 45 | –
Cc1cn([C@H]2C[C@H](OP(O)(=S)OC[C@H]3O[C@@H](n4cnc5c(=O)[nH]c(N)nc54)[C@H](O)[C@@H]3OP(O)(=S)OC[C@H]3O[C@@H](n4cnc5c(=O)[nH]c(N)nc54)[C@H](O)[C@@H]3OP(O)(=S)OC[C@H]3O[C@@H](n4ccc(N)nc4=O)[C@H](O)[C@@H]3OP(O)(=S)OC[C@]34CO[C@@H]([C@H](n5ccc(N)nc5=O)O3)[C@@H]4OP(O)(=S)OC[C@]34CO[C@@H]([C@H](n5ccc(=O)[nH]c5=O)O3)[C@@H]4O)[C@@H](COP(O)(=S)O[C@H]3[C@@H](O)[C@H](n4ccc(N)nc4=O)O[C@@H]3COP(O)(=S)O[C@H]3[C@@H](O)[C@H](n4cnc5c(N)ncnc54)O[C@@H]3COP(O)(=S)O[C@H]3[C@@H](O)[C@H](n4ccc(N)nc4=O)O[C@@H]3COP(O)(=S)O[C@H]3[C@@H](O)[C@H](n4cnc5c(=O)[nH]c(N)nc54)O[C@@H]3COP(O)(=S)O[C@H]3[C@@H](O)[C@H](n4cnc5c(N)ncnc54)O[C@@H]3COP(O)(=S)O[C@H]3C[C@H](n4cc(C)c(=O)[nH]c4=O)O[C@@H]3COP(O)(=S)O[C@H]3[C@H]4OC[C@@]3(COP(O)(=S)O[C@H]3[C@H]5OC[C@@]3(CO)O[C@H]5n3ccc(N)nc3=O)O[C@H]4n3ccc(=O)[nH]c3=O)O2)c(=O)[nH]c1=O (stereo not given in full) | – | – | 58 | – | – | – | – | – | – | – | –
Cc1cn([C@@H]2O[C@]3(CO)CNO[C@@H]2[C@@H]3OP(O)(=S)OC[C@]23CNO[C@@H]([C@H](n4cc(C)c(=O)[nH]c4=O)O2)[C@@H]3OP(O)(=S)OC[C@H]2O[C@@H](n3cc(C)c(=O)[nH]c3=O)C[C@@H]2OP(O)(=S)OC[C@H]2O[C@@H](n3cnc4c(N)ncnc43)[C@H](O)[C@@H]2OP(O)(=S)OC[C@H]2O[C@@H](n3cnc4c(=O)[nH]c(N)nc43)[C@H](O)[C@@H]2OP(O)(=S)OC[C@H]2O[C@@H](n3ccc(N)nc3=O)[C@H](O)[C@@H]2OP(O)(=S)OC[C@H]2O[C@@H](n3cnc4c(N)ncnc43)[C@H](O)[C@@H]2OP(O)(=S)OC[C@H]2O[C@@H](n3ccc(N)nc3=O)[C@H](O)[C@@H]2OP(O)(=S)OC[C@H]2O[C@@H](n3cc(C)c(=O)[nH]c3=O)C[C@@H]2OP(O)(=S)OC[C@H]2O[C@@H](n3cnc4c(=O)[nH]c(N)nc43)[C@H](O)[C@@H]2OP(O)(=S)OC[C@H]2O[C@@H](n3cnc4c(=O)[nH]c(N)nc43)[C@H](O)[C@@H]2OP(O)(=S)OC[C@H]2O[C@@H](n3ccc(N)nc3=O)[C@H](O)[C@@H]2OP(O)(=S)OC[C@]23CNO[C@@H]([C@H](n4cc(C)c(N)nc4=O)O2)[C@@H]3OP(O)(=S)OC[C@]23CNO[C@@H]([C@H](n4cc(C)c(=O)[nH]c4=O)O2)[C@@H]3O)c(=O)nc1N (stereo not given in full) | – | – | 57.7 | Dose-dependent effect | 3.2 | – | – | – | – | > 37 | inactive
